The record followed here is ChEMBL document CHEMBL1153995, “Synthesis and biological evaluation of new enantiomerically pure azole derivatives as inhibitors of Mycobacterium tuberculosis” (2009).

Converted amounts (≈) assume the structure as drawn.

In the experiment the test system is Mycobacterium tuberculosis. Nature of the experiment: Antimycobacterial activity against Mycobacterium tuberculosis H37Rv ATCC 27294 after 21 to 28 days by two fold agar dilution method. The class given is functional. The method, boiled down:
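Stock kept on Löwenstein-Jensen slants. Twofold agar dilution in Middlebrook 7H11 agar with 10% OADC, compounds at 0.0312–64 µg/mL. Inoculum grown in Middlebrook 7H9 with 10% ADC, suspension at 1.5 × 10⁵ cfu/mL, final 1.5 × 10³ per well. Incubated 21–28 days. MIC read as lowest concentration completely inhibiting visible growth.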

As for `Brc1ccc([C@H](c2cn(Cc3ccccc3)nn2)n2ccnc2)cc1`, the lowest concentration to inhibit growth (MIC) was 16 µg/mL (≈ 40.6 µM).

The molecule `Clc1ccccc1C(c1ccccc1)(c1ccccc1)n1ccnc1` [CLOTRIMAZOLE] returned an MIC of 20.4 µg/mL (≈ 59.2 µM).

Take `Fc1ccc([C@H](c2cn(-c3ccccc3)nn2)n2ccnc2)cc1`: it took 32 µg/mL (≈ 100 µM) to inhibit growth (MIC). Compared with the last molecule, the MIC is about 1.6-fold higher.

On to `Clc1ccc(Cn2cc([C@@H](c3ccc(Cl)cc3)n3ccnc3)nn2)cc1`, for which the MIC was found to be 32 µg/mL (≈ 83.3 µM).

`NNC(=O)c1ccncc1` [ISONIAZID] returned a minimal inhibitory concentration (MIC) of 0.2 µg/mL (≈ 1.46 µM).

Regarding `Fc1ccc([C@H](c2cn(Cc3ccccc3)nn2)n2ccnc2)cc1`, the MIC was 64 µg/mL (≈ 192 µM).

For `Clc1ccc(COC(Cn2ccnc2)c2ccc(Cl)cc2Cl)cc1` (stereo not drawn) [ECONAZOLE], the MIC turned out to be 12.5 µg/mL (≈ 32.7 µM).

`Brc1ccc([C@H](c2cn(-c3ccccc3)nn2)n2ccnc2)cc1` yielded an MIC of 32 µg/mL (≈ 84.2 µM). Compared with the last molecule, the MIC is about 2.6-fold higher.

Molecule `Brc1ccc([C@@H](c2cn(-c3ccccc3)nn2)n2ccnc2)cc1` registered an MIC of 32 µg/mL (≈ 84.2 µM).

In turn, `Fc1ccc([C@@H](c2cn(Cc3ccccc3)nn2)n2ccnc2)cc1` gave an MIC of 64 µg/mL (≈ 192 µM).

The molecule `Clc1ccc(Cn2cc([C@H](c3ccc(Cl)cc3)n3ccnc3)nn2)cc1` showed an MIC of 32 µg/mL (≈ 83.3 µM). Against the preceding molecule, the MIC is about 2-fold lower.

The molecule `Fc1ccc([C@@H](c2cn(-c3ccccc3)nn2)n2ccnc2)cc1` showed a minimal inhibitory concentration (MIC) of 32 µg/mL (≈ 100 µM).

As for `Brc1ccc([C@@H](c2cn(Cc3ccccc3)nn2)n2ccnc2)cc1`, the MIC worked out at 32 µg/mL (≈ 81.2 µM).

The term MIC denotes the least concentration at which growth counts as inhibited.
